Bioassay records (PubChem)
Rows were chosen to be rich in hits. Some 2.9% of all compounds tested hit in one or more screens of this group.
HCV NS3 hel inh = HCV NS3 helicase inhibition; NS3 helicase DNA unwinding, Cy5 molecular beacon fluorescence; inhibition, % at 10.9 µM; AID 1800; hit rate 0.56% among 290,000;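 active = inhibition above the mean of all tested compounds plus 3 SD, set per campaign, cut at about 35% in these data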
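Assay system: hepatitis C virus NS3 helicase domain fragment enzyme. Also added: annealed dual-labelled DNA beacon duplex, ATP-started. Timing: 1 h reaction at 25 °C, ATP-initiated. Technique: Cy5 fluorescence at 0 and 60 min, beacon hairpin quenching. Evaluation: % inhibition of unwinding. Replication: one well per compound.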
ABHD5 PLIN5 PPI = blocks binding of human ABHD5 to perilipin-5; inhibition, % at 4 µM; Split G. princeps luciferase complementation, luminescence, 4 h; hit rate 0.78% among 360,000;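 active = inhibition above the mean inhibition across every tested compound plus 3 SD, cut at about 22% in these data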
core dimer inh = blocks dimerization of HCV core protein. TR-FRET GST/Flag-core106 dimerization, 1536-well. inhibition, % at 5 µM. hit rate 0.33% among 300,000. AID 1899;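 active = inhibition above the mean of all tested compounds plus 3 SD, set per screening campaign, cut at about 45% in these data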
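System – GST-tagged and Flag-tagged HCV core protein residues 1-106 · Repeats – one well for each compound · Technique – TR-FRET 671 and 617 nm emission · Doses – one concentration, 5 µM, in 0.5% DMSO · Times – 4 h, 22.5 °C incubation · Also added – Eu donor and XL665 acceptor anti-tag antibodies · Measure – percent inhibition of core106 dimerization signal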
A3G deaminase = inhibitors of human APOBEC3G DNA deaminase | hit rate 0.28% among 330,000 | Q9HC16 | AID 493012 | inhibition, % at 20 µM | recombinant A3G, ssDNA deamination FAM/TAMRA fluorescence;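 active = inhibition of at least 40% at 20 µM, with no more than 30% in the related APOBEC3A deaminase screen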
APOBEC3A inh = inhibitors of human APOBEC3A DNA deaminase; P31941; hit rate 0.41% among 330,000; inhibition, % at 20 µM; recombinant A3A, FAM/TAMRA ssDNA deamination fluorescence;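 active = at least 40% inhibition at 20 µM here, with at most 30% in a related deaminase screen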
Target sequence (P31941 whole entry, looked up): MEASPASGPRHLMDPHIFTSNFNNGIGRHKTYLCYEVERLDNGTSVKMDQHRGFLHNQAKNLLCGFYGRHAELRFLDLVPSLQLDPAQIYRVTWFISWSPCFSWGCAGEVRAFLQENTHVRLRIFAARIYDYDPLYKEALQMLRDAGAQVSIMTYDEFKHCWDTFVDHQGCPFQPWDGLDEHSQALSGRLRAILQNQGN
PRMT1 inh = blocks human protein arginine methyltransferase 1. Q99873. recombinant PRMT1, activity-based probe fluorescence polarization. inhibition, % at 2.79 µM. hit rate 1.3% among 370,000;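 active = inhibition above about 21% made by adding two undisclosed values, limit read from the data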
Target sequence (Q99873 whole entry, looked up): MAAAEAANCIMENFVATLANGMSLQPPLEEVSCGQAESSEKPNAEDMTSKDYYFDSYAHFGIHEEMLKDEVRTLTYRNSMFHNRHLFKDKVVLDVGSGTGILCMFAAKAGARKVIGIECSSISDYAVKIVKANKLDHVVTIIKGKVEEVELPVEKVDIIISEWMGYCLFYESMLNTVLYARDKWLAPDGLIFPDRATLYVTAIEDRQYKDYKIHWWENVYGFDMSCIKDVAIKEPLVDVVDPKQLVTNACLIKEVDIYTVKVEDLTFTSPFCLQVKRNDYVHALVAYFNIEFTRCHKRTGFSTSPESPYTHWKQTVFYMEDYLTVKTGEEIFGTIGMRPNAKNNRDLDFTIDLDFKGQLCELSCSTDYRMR
ABHD5-PLIN5 conf = confirmation of human ABHD5-PLIN5 interaction inhibitors; shares compounds with ABHD5 PLIN5 PPI; biochemical ABHD5-PLIN5 interaction, luminescence; inhibition, % at 4 µM; hit rate 67% among 2,200; in the data active = inhibition above about 23%
HNF4 split-luc = HNF4 split-luciferase signal hit, counter-screen; shares compounds with ABHD5 PLIN5 PPI; HNF4 dimerization, luminescence, biochemical; inhibition, % at 4 µM; hit rate 77% among 2,200;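 active = mean inhibition across replicate wells exceeding the computed hit threshold, cut at about 13% in these data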;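 note: light from luciferase halves that rejoin when HNF4 fusion proteins dimerize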
Of the large screens only hits and unclear results are named; the others gave an inactive call (follow-up assays come after a bar, where shown).

CC(C)(C)C(=O)N1Cc2cc(N3CCCCC3)ccc2-n2nncc2C1	none (no result: HCV NS3 hel inh, core dimer inh, A3G deaminase, APOBEC3A inh)
COC(=O)C1=C(c2ccc(-c3ccccc3)c(F)c2)C[C@@H]2CC[C@H]1N2C(=O)N1CCc2cc(OC)c(OC)cc2C1	none (no result: HCV NS3 hel inh, core dimer inh)
CCOC(=O)[C@]12Cc3c(cc(OC)c(OC)c3OC)[C@H]1N(C1CCCCC1)C(=O)c1ccccc12	ABHD5 PLIN5 PPI 39 (no result: HCV NS3 hel inh, core dimer inh, A3G deaminase, APOBEC3A inh) | ABHD5-PLIN5 conf inactive | HNF4 split-luc 32
CCCCCCCCn1sccc1=O	ABHD5 PLIN5 PPI 90 (no result: HCV NS3 hel inh, core dimer inh) | ABHD5-PLIN5 conf 89 | HNF4 split-luc 107
CCOC(=O)[C@]12Cc3ccccc3[C@H]1N(C(C)C)C(=O)c1ccccc12	none (no result: HCV NS3 hel inh, core dimer inh, A3G deaminase, APOBEC3A inh)
CCOP(=O)(OCC)C(NC(=O)c1ccccc1C)C(Cl)(Cl)Cl (stereo not drawn)	none
Cc1cc(/C=C2\C(=O)NC(=O)N(Cc3ccco3)C2=O)c(C)n1-c1ccc(C(=O)O)cc1	none
CC1(C)C[C@H]2C=C(C=O)[C@]3(C=O)C[C@]3(C)[C@H]2C1	ABHD5 PLIN5 PPI 63 | ABHD5-PLIN5 conf 70 | HNF4 split-luc inactive
N#CCC[C@@H]1CC[C@]2(CCCN(Cc3ccccn3)C2)O1	none (no result: HCV NS3 hel inh, ABHD5 PLIN5 PPI, core dimer inh, A3G deaminase, APOBEC3A inh)
COC[C@H]1OC(=O)c2coc3c2[C@@]1(C)C1=C(C3=O)[C@@H]2CCC(=O)[C@@]2(C)C[C@H]1OC(C)=O	ABHD5 PLIN5 PPI 26 (no result: HCV NS3 hel inh, core dimer inh, A3G deaminase, APOBEC3A inh) | ABHD5-PLIN5 conf inactive | HNF4 split-luc 69
CN1CCC(N(C)c2ncnc3ccc(Br)cc23)CC1	none (no result: core dimer inh, A3G deaminase, APOBEC3A inh)
CCOC(=O)[C@]12Cc3ccc(C)cc3[C@H]1N(C1CCCCC1)C(=O)c1ccccc12	ABHD5 PLIN5 PPI 40 (no result: HCV NS3 hel inh, core dimer inh, A3G deaminase, APOBEC3A inh) | ABHD5-PLIN5 conf 30 | HNF4 split-luc 21
COC(=O)C1=C(C(=O)OC)SC2(S1)C(C(=O)OC)=C(C(=O)OC)Sc1c2ssc1=O	ABHD5 PLIN5 PPI 91, PRMT1 inh 105 (no result: HCV NS3 hel inh, core dimer inh, A3G deaminase, APOBEC3A inh) | ABHD5-PLIN5 conf 102 | HNF4 split-luc 112
CN1CCN(c2ccc(/C=C3\C(=O)NC(=S)N(c4cccc(Br)c4)C3=O)o2)CC1	none
CCOC(=O)[C@]12Cc3ccc(C)cc3[C@H]1N(C1CCCCC1)C(=O)c1cc(OC)ccc12	ABHD5 PLIN5 PPI 43 (no result: HCV NS3 hel inh, core dimer inh, A3G deaminase, APOBEC3A inh) | ABHD5-PLIN5 conf 41 | HNF4 split-luc 46
CCOC(=O)[C@]12Cc3cc(Cl)ccc3[C@H]1N(C1CCCCC1)C(=O)c1cc(OC)ccc12	ABHD5 PLIN5 PPI 61 (no result: HCV NS3 hel inh, core dimer inh, A3G deaminase, APOBEC3A inh) | ABHD5-PLIN5 conf 39 | HNF4 split-luc 58
CC(C)CN1CCN(Cc2ccc(F)cc2Cl)CC1CCO (stereo not drawn)	none
CCOC(=O)[C@]12Cc3cc(C)ccc3[C@H]1N(C1CCCCC1)C(=O)c1ccccc12	ABHD5 PLIN5 PPI 48 (no result: HCV NS3 hel inh, core dimer inh, A3G deaminase, APOBEC3A inh) | ABHD5-PLIN5 conf inactive | HNF4 split-luc 39
COc1ccccc1-n1c(O)c(/C=C2\C=Nc3ccccc32)c(=O)[nH]c1=O	ABHD5 PLIN5 PPI 29 | ABHD5-PLIN5 conf 24 | HNF4 split-luc 28
C=CCn1c(O)c(/C=C2\C=Nc3ccccc32)c(=O)[nH]c1=O	none
C=C1C(=O)O[C@H]2[C@H]1[C@H](OC(=O)CC(=O)O[C@@H]1C[C@@H](C)[C@@H]3C=CC(=O)[C@@]3(C)[C@H]3OC(=O)C(=C)[C@H]13)C[C@@H](C)[C@H]1C=CC(=O)[C@]12C	ABHD5 PLIN5 PPI 74 (no result: HCV NS3 hel inh) | ABHD5-PLIN5 conf 91 | HNF4 split-luc 90
CN1C(=O)C(=Cc2ccccc2Oc2ccc(Cl)cc2)C(=O)N(C)C1=O	ABHD5 PLIN5 PPI 32, PRMT1 inh 21 | ABHD5-PLIN5 conf 55 | HNF4 split-luc 52
C=C1C(=O)OC2CC(C)C3C=CC(=O)C3(C)C(O)C12 (stereo not drawn)	ABHD5 PLIN5 PPI 79 (no result: HCV NS3 hel inh, core dimer inh, A3G deaminase, APOBEC3A inh, PRMT1 inh) | ABHD5-PLIN5 conf 93 | HNF4 split-luc 90
O=[N+]([O-])c1ccc(O)c([N+](=O)[O-])c1	none (no result: HCV NS3 hel inh)
COc1ccc(C(=O)CN2CCOCC2)cc1F	ABHD5 PLIN5 PPI 31 | ABHD5-PLIN5 conf inactive | HNF4 split-luc inactive
CCOc1ccc(-n2c(O)c(/C=C3\C=Nc4ccccc43)c(=O)[nH]c2=O)cc1	ABHD5 PLIN5 PPI 29 | ABHD5-PLIN5 conf inactive | HNF4 split-luc 38
